# Assay results as given in ChEMBL document CHEMBL3612055, “Design, synthesis and biological evaluation of 1,3-diphenyl-1H-pyrazole derivatives containing benzimidazole skeleton as potential anticancer and apoptosis inducing agents” (Eur J Med Chem, 2015).
# Activity calls are given as the source filed them. No cut-off for these calls is given here.
# Key:
# MCF7 [1] = test: Induction of cell cycle arrest in human MCF7 cells assessed as reduction in accumulation at S phase at IC50 level incubated for 24 hrs by propidium iodide staining based flow cytometry; format: functional
# Procedure, shortened: (§1)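 Floating and adherent cells were fixed in 70% ethanol at 4 °C and rehydrated. They were stained 15 min with PI/Triton X-100/RNase A. 10000 events were acquired by flow cytometry. G0/G1, S and G2/M percentages were gated in FlowJo.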
# MCF7 [2] = test: Reduction in cyclin D1 mRNA expression in human MCF7 cells at IC50 level incubated for 24 hrs by RT-PCR method; format: functional, cell-based
# Procedure, shortened: (§2)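 Total RNA was Trizol-extracted and 1 µg reverse-transcribed with random primers. Real-time PCR ran 95 °C 3 min, then 40 cycles of 95 °C 1 s / 60 °C 20 s. Fold change came from comparative CT, normalised to β-actin. Reactions ran in triplicate, across three experiments.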
# MCF7 [3] = test: Induction of cell morphology changes in human MCF7 cells assessed as cell detachment at IC50 level incubated for 48 hrs by phase contrast microscopy; format: functional, cell-based
# Procedure, shortened: (§3)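 MCF-7 cells were kept in DMEM/10% FBS and used at passages 4-8. […] Detachment, shrinkage and viable cell numbers were scored under phase contrast microscopy against untreated cells.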
# MCF7 [4] = test: Induction of cell cycle arrest in human MCF7 cells assessed as reduction in accumulation at G2/M phase at IC50 level incubated for 24 hrs by propidium iodide staining based flow cytometry; format: functional; procedure, shortened: as §1
# MCF7 [5] = test: Increase in E-cadherin mRNA expression in human MCF7 cells at IC50 level incubated for 24 hrs by RT-PCR method; format: functional; procedure, shortened: as §2
# MCF7 [6] = test: Induction of cell morphology changes in human MCF7 cells assessed as cell shrinkage at IC50 level incubated for 48 hrs by phase contrast microscopy; format: functional, cell-based; procedure, shortened: as §3
# MCF7 [7] = test: Reduction in mitochondrial membrane potential in human MCF7 cells at IC50 level incubated for 24 hrs by rhodamine 123 staining based fluorescence microscopy; format: functional
# Procedure, shortened: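 Harvested cells were loaded with rhodamine 123 (5 µg/mL), washed and incubated 30 min at room temperature. They were analysed by flow cytometry and fluorescence microscopy, and fluorescence loss was quantified by spectrofluorometry vs untreated cells.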
# MCF7 [8] = test: Induction of apoptosis in human MCF7 cells assessed as chromatin condensation at IC50 level incubated for 24 hrs by Hoechst […] staining based fluorescence microscopy; format: functional
# Procedure, shortened: (§4)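 They were fixed in 4% paraformaldehyde and stained with Hoechst […] (5 µg/mL, 30 min, room temperature). Nuclei in random fields were imaged by fluorescence microscopy (ex 350 / em 460 nm). Apoptotic fraction is mean ± SD of three independent experiments; DMSO control.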
# HeLa = test: Anticancer activity against human HeLa cells assessed as reduction in cell growth incubated for 48 hrs by MTT assay; format: functional, cell-based
# MCF7 [9] = test: Inhibition of colony formation in human MCF7 cells assessed as reduction in clonogenic survival at IC50 level incubated for 24 hrs followed medium replacement with fresh medium and further incubation for 14 days; format: functional
# MCF7 [10] = test: Inhibition of cell migration of human MCF7 cells at IC50 level incubated for 24 to 72 hrs by phase contrast microscopy based wound healing assay; format: functional
# Procedure, shortened: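 Confluent MCF-7 monolayers (5×10^5 cells/well, 24 h) were scratched with a pipette tip and washed with PBS pH 7.4. Medium with IC50 concentrations was then added. Cells entering the wound were photographed by phase contrast at 0, 24, 48 and 72 h, in ≥3 random fields per well.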
# MCF7 [11] = test: Induction of apoptosis in human MCF7 cells assessed as reduction in Bcl2 mRNA expression at IC50 level incubated for 24 hrs by RT-PCR method; format: functional, cell-based; procedure, shortened: as §2
# MCF7 [12] = test: Effect on CDK1 cyclin D1 mRNA expression in human MCF7 cells at IC50 level incubated for 24 hrs by RT-PCR method; format: functional, cell-based; procedure, shortened: as §2
# MCF7 [13] = test: Anticancer activity against human MCF7 cells assessed as reduction in cell viability at IC50 level incubated for 48 hrs; format: functional, cell-based; procedure, shortened: as §3
# MCF7 [14] = test: Induction of apoptosis in human MCF7 cells assessed as nuclear fragmentation at IC50 level incubated for 24 hrs by Hoechst […] staining based fluorescence microscopy; format: functional; procedure, shortened: as §4
# MCF7 [15] = test: Induction of apoptosis in human MCF7 cells assessed as increase in caspase-3 mRNA expression at IC50 level incubated for 24 hrs by RT-PCR method; format: functional, cell-based; procedure, shortened: as §2
# A549 = test: Anticancer activity against human A549 cells assessed as reduction in cell growth incubated for 48 hrs by MTT assay; format: functional, cell-based; conditions: A549, 48 h
# MCF7 [16] = test: Induction of apoptosis in human MCF7 cells assessed as increase in Bax mRNA expression at IC50 level incubated for 24 hrs by RT-PCR method; format: functional, cell-based; procedure, shortened: as §2
# MCF7 [17] = test: Induction of apoptosis in human MCF7 cells assessed as DNA fragmentation at IC50 level incubated for 24 hrs by ethidium bromide staining based agarose gel electrophoresis method; format: functional, cell-based
# Procedure, shortened: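 Pellets were lysed in SDS/EDTA/Tris pH 8.0 buffer with RNase A (37 °C, 90 min), then proteinase K (50 °C, 1 h). DNA was precipitated with ammonium acetate/ethanol. It was run on 1.5% agarose in TBE and stained with ethidium bromide, against control cells.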
# MCF7 [18] = test: Increase in cyclin B1 mRNA expression in human MCF7 cells at IC50 level incubated for 24 hrs by RT-PCR method; format: functional; procedure, shortened: as §2
# MCF7 [19] = test: Induction of apoptosis in human MCF7 cells assessed as increase in caspase-7 mRNA expression at IC50 level incubated for 24 hrs by RT-PCR method; format: functional, cell-based; procedure, shortened: as §2
# HaCaT = test: Cytotoxic activity against human HaCaT cells assessed as reduction in cell growth incubated for 48 hrs by MTT assay; format: cell-based
# MCF7 [20] = test: Induction of ROS generation in human MCF7 cells at IC50 level incubated for 24 hrs by carboxy-DCFDA staining based fluorescence microscopy; format: functional
# Procedure, shortened: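 Carboxy-DCFDA (10 µM) was added for 30 min at room temperature in the dark. Cells were washed and resuspended at 5×10^4 cells/mL. Fluorescence was read by spectrofluorometry at ex 488 / em 525 nm, with fluorescence microscopy images also taken.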
# MCF7 [21] = test: Anticancer activity against human MCF7 cells assessed as reduction in cell growth incubated for 48 hrs by MTT assay; format: functional, cell-based; conditions: MCF7, 48 h
# MCF7 [22] = test: Increase in beta-catenin mRNA expression in human MCF7 cells at IC50 level incubated for 24 hrs by RT-PCR method; format: functional; procedure, shortened: as §2
# MCF7 [23] = test: Induction of cell cycle arrest in human MCF7 cells assessed as accumulation at G1 phase at IC50 level incubated for 24 hrs by propidium iodide staining based flow cytometry (reference value: 72.3%); format: functional; procedure, shortened: as §1
Structure (SMILES),Activity (MCF7 [1]),inhibition (MCF7 [2]),Activity (MCF7 [3]),Activity (MCF7 [4]),fold change (FC) (MCF7 [5]),Activity (MCF7 [6]),inhibition (INH) (MCF7 [7]) [%],IC50 (HeLa) [nM],inhibition (INH) (MCF7 [9]) [%],inhibition (MCF7 [10]),Activity (MCF7 [11]),Activity (MCF7 [12]),Activity (MCF7 [13]),Activity (MCF7 [15]),IC50 (A549) [nM],Activity (MCF7 [16]),Activity (MCF7 [17]),fold change (FC) (MCF7 [18]),Activity (MCF7 [19]),IC50 (HaCaT) [nM],also measured
Fc1ccc(-c2nn(-c3ccccc3)cc2-c2nc3cc(F)ccc3[nH]2)cc1,Active,Active,Active,Active,1.6,Active,44,1570,50,Active,Active,inactive,Active,Active,1130,Active,Active,1.1,Active,> 50000,Activity (MCF7 [8]): 26%; Activity (MCF7 [14]): 26%; fold change (FC) (MCF7 [20]): 2; IC50 (MCF7 [21]): 950 nM; fold change (FC) (MCF7 [22]): 1.4; Activity (MCF7 [23]): 84.7%
Brc1ccc2[nH]c(-c3cn(-c4ccccc4)nc3-c3ccccc3)nc2c1,Active,Active,Active,Active,2.2,Active,62,1760,50,Active,Active,inactive,Active,Active,1810,Active,Active,1.1,Active,> 50000,fold change (FC) (MCF7 [20]): 2; IC50 (MCF7 [21]): 830 nM; fold change (FC) (MCF7 [22]): 1.4; Activity (MCF7 [23]): 85.2%
Clc1ccc(-c2nn(-c3ccccc3)cc2-c2nc3cc(Cl)ccc3[nH]2)cc1,Active,Active,Active,Active,1.6,Active,44,1630,50,Active,Active,inactive,Active,Active,1340,Active,Active,1.1,Active,> 50000,Activity (MCF7 [8]): 32%; Activity (MCF7 [14]): 32%; fold change (FC) (MCF7 [20]): 2; IC50 (MCF7 [21]): 1170 nM; fold change (FC) (MCF7 [22]): 1.4; Activity (MCF7 [23]): 81.3%
